One test has as its system Bacillus subtilis. The experiment in a line: Antibacterial activity against Bacillus subtilis assessed as growth inhibition after 18 hrs by agar diffusion method. The test is classed as functional. An outline of the steps: (§1)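 MIC by agar diffusion: ethanolic solutions, starting at a maximum of 0.01 mg/μL with successive 2-fold dilutions; 6 μL aliquots deposited on solidified agar; inhibition zone diameter read after 18 h incubation at 37 °C. Cefotaxime positive control, EtOH negative control.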
(In general: Agar diffusion results depend on both activity and mobility in agar.)

The test system of a further test is Staphylococcus aureus. The experiment in a line: Antibacterial activity against Staphylococcus aureus assessed as growth inhibition after 18 hrs by agar diffusion method. The test is classed as functional. An outline of the steps: as §1
The test system of the next test is Escherichia coli. The experiment in a line: Antibacterial activity against Escherichia coli assessed as growth inhibition at 0.01 mg/uL after 18 hrs by agar diffusion method. The test is classed as functional, organism-based. An outline of the steps: (§2)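 Single-concentration agar diffusion screen: 6 μL aliquots of ethanolic solutions of pure compounds (0.01 mg/μL) deposited on solidified agar; inhibition zone diameter measured after 18 h incubation at 37 °C.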

The subject of a further test is Klebsiella pneumoniae. The experiment in a line: Antibacterial activity against Klebsiella pneumoniae assessed as growth inhibition at 0.01 mg/uL after 18 hrs by agar diffusion method. The test is classed as functional, organism-based. An outline of the steps: as §2

Molecules are shown by their SMILES. Values after ≈ are worked out from the molar mass of the structure shown. Active and inactive are the calls of the source. The rule behind the calls is not given here.

The values below come from ChEMBL document CHEMBL3232859, “Absolute configuration of (13R)- and (13S)-labdane diterpenes coexisting in Ageratina jocotepecana” (2014).

By MIC is commonly meant the lowest concentration found to suppress growth. Take `CO/N=C(\C(=O)N[C@@H]1C(=O)N2C(C(=O)O)=C(COC(C)=O)CS[C@H]12)c1csc(N)n1` [CEFOTAXIME]: the MIC with Bacillus subtilis worked out at 12500 µg/mL (≈ 27.4 mM); in the test with Staphylococcus aureus, 130 µg/mL (≈ 0.285 mM).

In the case of `CC1=CC[C@H]2C(C)(C)CCC[C@]2(C)[C@H]1CC[C@H](C)CC(=O)O`, the “growth inhibition (GI)” value with Escherichia coli and in the test with Klebsiella pneumoniae was “inactive” each time. For the same compound, the MIC is 150 µg/mL (≈ 0.489 mM) in the test with Bacillus subtilis and 780 µg/mL (≈ 2.54 mM) with Staphylococcus aureus.

Turning to `C[C@H](CC[C@@H]1[C@@]2(C)CCCC(C)(C)[C@@H]2CC[C@@]1(C)O)CC(=O)O`, the “growth inhibition (GI)” value in the test on Escherichia coli and with Klebsiella pneumoniae was “inactive” throughout. Further, the MIC came out at 1560 µg/mL (≈ 4.81 mM) in the test with Bacillus subtilis and 2340 µg/mL (≈ 7.21 mM) in the test with Staphylococcus aureus.

For `CC1=CC[C@H]2C(C)(C)CCC[C@]2(C)[C@H]1CC/C(C)=C\C(=O)O`, the “growth inhibition (GI)” value in the test on Escherichia coli and in the test on Klebsiella pneumoniae was “inactive” in each case. The minimal inhibitory concentration (MIC) in the test with Bacillus subtilis turned out to be 1000 µg/mL (≈ 3.28 mM); in the test with Staphylococcus aureus, 10000 µg/mL (≈ 32.8 mM).
